Assay results pooled from the literature.
Lines come from different studies, so protocols differ. In brackets after ≈: the same amount, converted by molar mass.

OC(Cn1cncn1)(Cn1cncn1)c1ccc(F)cc1F — MIC (Aspergillus niger; microbial growth; ATCC16404): 128 µg/mL (≈ 418 µM)
[O-][N+]1=C(c2ccc(Cl)cc2)C2=NCCN2c2ccccc21 — MIC50 (Bacteroides fragilis; microbial growth): ≤ 0.06 µg/mL
O=c1c2ccccc2[se]n1-c1ccccc1 — inhibition (MRC5; cell growth or viability, MTT; 125 µM, 72 h): 56%
CCCCCOc1ccc(-c2cc(-c3ccc(C(=O)N[C@H]4C[C@@H](O)[C@@H](O)NC(=O)[C@@H]5[C@@H](O)[C@@H](C)CN5C(=O)[C@H]([C@H](O)CC(N)=O)NC(=O)[C@H]([C@H](O)[C@@H](O)c5ccc(O)c(OS(=O)(=O)O)c5)NC(=O)[C@@H]5C[C@@H](O)CN5C(=O)[C@H]([C@@H](C)O)NC4=O)cc3)no2)cc1 — inhibition (Lodderomyces parapsilosis; biofilm formation; 16 µg/mL): 49%
O=C(c1ccc(F)cc1)c1c[nH]c2ncc(-c3ccnc(N4CCNCC4)c3)cc12 — viability (MRC5; cell growth or viability, MTT; 10 µM, 48 h): 90.1%
Nc1ccn(C[C@@H](CO)OCP(=O)(O)O)c(=O)n1 — EC50 (Human alphaherpesvirus 1; cytopathic effect; HEL): 2000 nM
COc1ccc(C(=O)c2c[nH]c3ncc(-c4ccc(N5CCN(C(=O)OC(C)(C)C)CC5)nc4)cc23)cc1 — viability (MRC5; cell growth or viability, MTT; 10 µM, 48 h): 80.2%
CN[C@H](CC(C)C)C(=O)N[C@H]1C(=O)N[C@@H](CC(N)=O)C(=O)N[C@H]2C(=O)N[C@H]3C(=O)N[C@H](C(=O)N[C@H](C(=O)O)c4cc(O)cc(O)c4-c4cc3ccc4O)[C@H](O)c3ccc(c(Cl)c3)Oc3cc2cc(c3O[C@@H]2O[C@H](CO)[C@@H](O)[C@H](O)[C@H]2O[C@H]2C[C@](C)(N)[C@H](O)[C@H](C)O2)Oc2ccc(cc2Cl)[C@H]1O — MIC (Bacteroides fragilis; microbial growth, agar dilution; 48 h): > 16 µg/mL
